Compound activity deposited in PubChem by Broad Institute.
FGF22 binding: binders of recombinant human FGF22 by thermal shift; Q9HCT0; SYPRO orange fluorescence; percent of sucrose octasulfate shift, DMSO zero; activity (Tm shift, normalised), % at 9.99 µM; actives 1.5% (n = 340,000); AID 651658;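 active = mean Tm shift, scaled 0 neutral to 100 positive control, at about 1.3% or above, every replicate too, limit read from the data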
FN deposit inh: fibronectin deposition inhibition | inhibition, % at 12.6 µM | AH1F fibroblasts, Alexa488-fibronectin deposition fluorescence, overnight | AID 743247 | actives 0.086% (n = 350,000);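 active = mean inhibition across replicates of 30% or more, regardless of how many single replicates reach that level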;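 note: positive control wells lacked labelled fibronectin entirely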
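Measured by – fluorescence 485/525 nm · System – AH1F fibroblast monolayer, labelled fibronectin deposition · Amount – 10000 cells per well · Buffer or medium – serum-reduced DMEM (2% serum) · Doses – single dose, pinned · Also added – fluorescent fibronectin at 24 nM final · Schedule – 1 h cell attachment, overnight exposure to compound and label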
E-selectin induc: induces E-selectin expression in human endothelial cells; P16581; HUVEC E-selectin immunofluorescence imaging; normalized: neutral wells 0, TNF-alpha wells 100; activation, % at 7.58 µM; actives 0.37% (n = 260,000);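 active = mean E-selectin-positive cell signal at least 10% of the positive control, reached in at least 60% of replicates, without over 20% cell loss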
Target sequence (P16581 whole entry, looked up): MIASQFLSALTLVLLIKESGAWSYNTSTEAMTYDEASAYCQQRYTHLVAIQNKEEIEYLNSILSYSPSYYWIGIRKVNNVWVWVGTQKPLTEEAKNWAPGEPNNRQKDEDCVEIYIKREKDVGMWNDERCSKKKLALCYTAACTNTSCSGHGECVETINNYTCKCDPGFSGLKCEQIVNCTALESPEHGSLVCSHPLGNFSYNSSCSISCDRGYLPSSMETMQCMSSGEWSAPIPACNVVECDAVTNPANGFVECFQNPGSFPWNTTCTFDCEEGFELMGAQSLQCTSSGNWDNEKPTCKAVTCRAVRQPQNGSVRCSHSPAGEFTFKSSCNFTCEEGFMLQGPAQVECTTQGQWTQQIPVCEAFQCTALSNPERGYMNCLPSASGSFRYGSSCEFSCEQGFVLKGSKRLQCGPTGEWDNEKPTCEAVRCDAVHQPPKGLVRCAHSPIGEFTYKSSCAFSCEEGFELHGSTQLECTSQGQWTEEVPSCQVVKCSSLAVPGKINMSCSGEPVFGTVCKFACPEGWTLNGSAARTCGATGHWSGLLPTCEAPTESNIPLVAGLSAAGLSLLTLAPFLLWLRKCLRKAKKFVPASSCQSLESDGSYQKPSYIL
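Read-out basis: % PE-positive cells; Test system: HUVEC primary endothelial cells; Technique: immunofluorescence imaging; Dosing: single-point compound dose.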
SIRT5 block: inhibitors of human sirtuin-5 desuccinylase | Q9NXA8 | Purified SirT5, succinyl-peptide AMC, trypsin-coupled fluorescence | inhibition, % at 15 µM | actives 1.1% (n = 330,000) | AID 652115; in the data active = inhibition above about 15%
Statin myotox sup: suppressors of simvastatin-induced myotoxicity in C2C12 myotubes; AID 602340; ATP luminescence, 48 h; scaled: DMSO 0, geranylgeraniol control 100; actives 0.78% (n = 330,000); rescue of ATP level, % at 7.49 µM;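 active = mean ATP rescue above about 67%, or every replicate alone reaching that limit, limit read from the data, passing the limit was not always enough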;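 note: myotubes were challenged with 10 µM simvastatin during compound exposure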
rRNA inh HTS: inhibits bacterial ribosomal RNA function over humanized ribosomes. E. coli WT GFP vs humanized-ribosome RFP mutants, fluorescence, 24 h; active compounds read low; DMSO median 0, no signal -100. GFP signal change (wild-type ribosome), % (concentration not given with the values). actives 1.6% (n = 350,000);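 active = significant combined selectivity score with lowered wild-type GFP, culture density cut under 30%, mutant RFP and density less affected; inactive = any of these conditions unmet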
Active calls of the source: *; ! = not active in a repeat. An excerpt weighted towards active compounds, which were near 4% of everything screened.

For CCOC(=O)c1cc(C#N)c(SCC(=O)O)[nH]c1=O the results were FGF22 binding 45.0*, FN deposit inh 6.3, SIRT5 block -4.5 and rRNA inh HTS 16.5.
CS(=O)(=O)Nc1ccc2c(c1)[C@H]1C[C@H](CC(=O)NCCc3ccccc3)O[C@@H](CO)[C@H]1O2 was read as FGF22 binding -0.3, FN deposit inh 4.2, E-selectin induc 0.0, SIRT5 block -0.7, Statin myotox sup -3.5 and rRNA inh HTS 4.3.
For CC(O)CNc1nc2ccccc2n1-c1ncnc2sc3c(c12)CCC3 (configuration not stated) the results were FN deposit inh -4.5 and Statin myotox sup 114.0*.
`NNC(=O)Nc1cccc(C(F)(F)F)c1` gave FGF22 binding 42.7, FN deposit inh -3.1, E-selectin induc 2.0, SIRT5 block 41.1*, Statin myotox sup 5.2 and rRNA inh HTS 19.9.
For C[C@@H]1CCCCO[C@@H](CN(C)S(=O)(=O)c2ccccc2)[C@@H](C)CN([C@H](C)CO)C(=O)c2cc(NS(=O)(=O)c3ccc(F)cc3)ccc2O1 the results were FGF22 binding 1.3*!, FN deposit inh -15.2, E-selectin induc -0.2, SIRT5 block -1.9, Statin myotox sup 16.8 and rRNA inh HTS 4.6.
O=C(c1cnc2n(c1=O)CCS2)N1CCN(C(c2ccccc2)c2ccc(Cl)cc2)CC1 (configuration not stated) was read as Statin myotox sup 75.7*.
Screening C[C@@H]1CN([C@H](C)CO)C(=O)c2cc(NS(=O)(=O)c3ccc(F)cc3)ccc2O[C@@H](C)CCCCO[C@@H]1CN(C)S(C)(=O)=O returned FGF22 binding -0.2, E-selectin induc 43.5*, SIRT5 block -0.2, Statin myotox sup -34.2 and rRNA inh HTS 3.2.
`Cc1nnc(SCc2ccc(Cl)c(Cl)c2)s1` gave FGF22 binding 0.0, FN deposit inh -6.2, E-selectin induc -0.1, SIRT5 block -1.7 and Statin myotox sup 12.2.
Screening CC=Cc1ccc2n(c1=O)C[C@H]1[C@H](CO)[C@@H](C(=O)NCc3ccccc3)[C@@H]2N1CC (mixture of isomers) returned FGF22 binding 1.4*, E-selectin induc -0.7, SIRT5 block -0.8, Statin myotox sup -6.1 and rRNA inh HTS 0.9.
For Cc1cc(N/C=C/C(=O)c2cccs2)ccc1F the results were FGF22 binding 0.6, FN deposit inh 0.9, SIRT5 block 3.4, Statin myotox sup 45.8 and rRNA inh HTS 7.0.
For C[C@H]1CN([C@@H](C)CO)S(=O)(=O)c2ccc(-c3cccc(C#N)c3)cc2O[C@H]1CN(C)C(=O)C1CC1 the results were FGF22 binding -0.1, FN deposit inh 9.4, E-selectin induc -0.2, SIRT5 block 10.8, Statin myotox sup -42.1 and rRNA inh HTS -8.0.
`Cc1nnc(SCC(=O)NC2CCCCC2)n1N` gave FGF22 binding -0.2, FN deposit inh -0.1, E-selectin induc -0.5, Statin myotox sup -1.8 and rRNA inh HTS 13.2.
Screening O=S(=O)(N[C@H]1CC[C@H](CCn2cc(Cc3ccccc3)nn2)O[C@@H]1CO)c1ccccc1F returned FGF22 binding 0.3, FN deposit inh -6.9, E-selectin induc 0.1, SIRT5 block 1.9, Statin myotox sup -4.6 and rRNA inh HTS -3.8.
For O=C1NN(c2ccccc2)C(=O)/C1=C/c1ccc(-c2ccc(C(=O)O)cc2)o1 the results were FGF22 binding -0.2, FN deposit inh 1.3, SIRT5 block 23.9*, Statin myotox sup 19.8 and rRNA inh HTS 7.2.
